In the library only some 1.5% were active in any assay of this set; here they are far more common.
VLA-4 inh: inhibition in a human VLA-4 binding assay | P13612 | VLA-4 expressing cells, ligand binding flow cytometry | inhibition, % (about 7 µM as worked out from the volumes in the protocol) | 330,000 tested, 0.2% active; in the data active = inhibition above about 50%
Target sequence (P13612 whole entry, looked up): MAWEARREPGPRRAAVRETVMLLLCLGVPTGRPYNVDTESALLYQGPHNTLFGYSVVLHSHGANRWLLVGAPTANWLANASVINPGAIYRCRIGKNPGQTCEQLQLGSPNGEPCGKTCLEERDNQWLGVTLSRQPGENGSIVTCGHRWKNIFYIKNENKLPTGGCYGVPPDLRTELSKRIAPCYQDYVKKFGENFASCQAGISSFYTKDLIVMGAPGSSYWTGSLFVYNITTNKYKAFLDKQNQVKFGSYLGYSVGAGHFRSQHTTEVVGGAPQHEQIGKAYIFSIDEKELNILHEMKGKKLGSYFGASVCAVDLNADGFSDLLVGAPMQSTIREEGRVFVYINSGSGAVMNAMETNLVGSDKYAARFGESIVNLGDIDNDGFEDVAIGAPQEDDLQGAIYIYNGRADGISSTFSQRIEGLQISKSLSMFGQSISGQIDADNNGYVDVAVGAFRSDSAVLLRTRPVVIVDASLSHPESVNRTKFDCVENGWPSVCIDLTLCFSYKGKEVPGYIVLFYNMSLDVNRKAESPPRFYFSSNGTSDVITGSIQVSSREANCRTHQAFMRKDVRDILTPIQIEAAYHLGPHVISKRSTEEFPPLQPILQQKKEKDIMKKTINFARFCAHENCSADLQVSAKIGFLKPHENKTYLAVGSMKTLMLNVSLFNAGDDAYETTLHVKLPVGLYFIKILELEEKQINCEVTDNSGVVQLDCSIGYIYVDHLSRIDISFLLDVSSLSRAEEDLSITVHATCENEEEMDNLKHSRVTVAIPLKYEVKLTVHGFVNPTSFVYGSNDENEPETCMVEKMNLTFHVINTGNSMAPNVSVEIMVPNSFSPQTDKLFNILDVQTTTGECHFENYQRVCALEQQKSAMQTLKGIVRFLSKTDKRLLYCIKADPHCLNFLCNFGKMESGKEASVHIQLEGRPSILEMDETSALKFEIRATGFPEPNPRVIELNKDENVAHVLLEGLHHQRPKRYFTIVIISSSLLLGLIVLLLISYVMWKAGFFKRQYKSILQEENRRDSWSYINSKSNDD
CHT PAM: human CHT allosteric activation; CHT-expressing cells, membrane potential dye, choline EC20; hits give high values; LV-AA mutant CHT in HEK293 cells; B-score at 10 µM; 310,000 tested, 0.49% active; AID 488977;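 active = initial fluorescence not abnormally high and integrated response B-score, plate-corrected, over 3 SD above library mean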
T cell modulator: T cell immune modulators affecting CD8 T cell-vesicle binding. 2C CD8+ T cell-vesicle binding, flow cytometry; hits give low values. response (vesicle binding), % at 7 µM. 330,000 tested, 0.068% active. AID 2052;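 active = response, share of CD8 T cells binding vesicles, and their 90th percentile fluorescence all below set limits, cut at about 80% in these data, passing the limit was not always enough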;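 note: values below 100% mean blocked vesicle binding to the CD8+ T cells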
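incubation = binding step 1.5 h, 37 °C, antibody labelling 20 min, ice | test system = 2C mouse CD8+ T cells | read-out basis = percent CD8+ FL2 mean versus row control | controls = Peptide-free naked vesicles (low) and QL9 vesicles with 0.7% DMSO vehicle (high) | detection = flow cytometry of vesicle-bound cells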
CHT inh: inhibitors of human choline transporter CHT. 310,000 tested, 0.86% active. B-score at 10 µM. Q9GZV3. CHT-expressing cells, membrane potential dye, choline response; hits give low values;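 active = B-score over 3 SD under the library average, and starting fluorescence ratio not unusually high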;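 note: choline stimulus applied at its EC90 after an EC20 pre-addition; B-score computed on integrated fluorescence ratio after choline addition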
VLA-4 allo CP: human VLA-4 allosteric modulation in cherry picked compounds; shares compounds with VLA-4 inh; U937 cells, HUTS-21 LIBS mAb binding, flow cytometry; LDV ligand present at threefold Kd; inhibition, % at 6.7 µM; 1,300 tested, 2% active; in the data active = inhibition above about 40%;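 note: 0% = ligand without compound and 100% = no ligand background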
* hit, by the source's call; i = inactive; x = no result given.

SMILES | VLA-4 inh | CHT PAM | T cell modulator | CHT inh | VLA-4 allo CP
COc1ccc(NC2CCCN(C(=O)c3cc(CC(C)C)nc(N)n3)C2)cc1 (centres undefined) | 5.0 | i | 304.9 | i | x
COc1cccc(-n2c(Cc3cc(=O)[nH]c(=O)[nH]3)nnc2SCc2cccnc2)c1 | 41.5 | i | 271.3 | i | x
O=S(=O)(Nc1ccccc1N1CCOCC1)c1ccc(Cl)cc1 | 8.7 | x | 151.3 | x | x
O=C(c1cc(-c2ccc(Cl)cc2)n(-c2ccc(Cl)cc2)n1)N1CCOCC1 | 92.1* | i | 345.5 | i | 5.3
CSC(=NNC(=O)c1ccccc1O)SC | 88.2* | i | 248.1 | i | 5.3
Nn1c(SCC(=O)Nc2ccc(N3CCOCC3)cc2)nnc1-c1cccc(F)c1 | -4.8 | x | 655.3 | x | x
CCCc1cc(C(=O)N2CCCC(C(=O)c3cc(C)c(OC)c(C)c3)C2)n(C)n1 (centres undefined) | 105.9* | i | 613.7 | i | 8.2
Cc1cccc(N/C(N)=N/c2nc(C(F)(F)F)cc(=O)[nH]2)c1C | 16.9 | i | 340.9 | i | x
O=C(CN1C(=O)NC2NC(=O)NC21)N/N=C/c1ccccc1O (centres undefined) | 7.3 | i | 154.0 | i | x
COc1ccc(CN2C(=O)c3cccnc3C2=O)cc1S(=O)(=O)N1CC(C)Oc2ccccc21 (centres undefined) | 56.4* | i | 423.9 | i | -0.1
CCCCCCNC1=NCCS1 | 52.6* | i | 324.2 | i | -1.6
CCN(CC)S(=O)(=O)c1ccc(NC(=O)Cn2c(=O)oc3ccccc32)cc1 | 7.1 | i | 203.1 | i | 4.4
CCc1cc2c(=O)n3c(nc2s1)-c1[nH]c2ccc(OC)cc2c1CC3 | 44.6 | i | 423.5 | i | -8.5
CCn1cc(C(=O)OCc2cccc(Br)c2)c(=O)c2ccc(C)nc21 | 53.6* | i | 427.8 | i | 0.0
CC(OC(=O)/C=C/c1cccs1)C(=O)Nc1ccc(C(N)=O)cc1 (centres undefined) | -6.0 | x | 470.9 | x | x
CCn1c2ccccc2c2cc([N+](=O)[O-])ccc21 | 3.9 | i | 244.7 | i | x
C=CCN1C(=O)c2ccc(C(=O)N3CCN(c4ccccc4OC)CC3)cc2C1=O | 14.5 | i | 706.6 | i | x
COc1c(C(=O)Nc2c(C)n(C)n(-c3ccccc3)c2=O)ccc2ccccc12 | -1.1 | i | 368.7 | i | 0.0
CCCCN(C(=O)c1cc(CC)c(C)s1)c1c(N)n(CCC)c(=O)[nH]c1=O | -21.2 | i | 233.1 | i | x
Cc1ccc(S(=O)(=O)Nc2ncccn2)cc1 | -7.0 | i | 347.9 | i | 1.8
O=C(CN1C(=O)NC2(CCCC2)C1=O)N1CCN(S(=O)(=O)c2ccccc2[N+](=O)[O-])CC1 | 5.6 | i | 271.0 | i | x
CCSc1nnc(Cc2cc(=O)[nH]c(=O)[nH]2)n1-c1ccc(F)cc1 | 13.3 | i | i | i | x
COc1ccc(NC(=O)CCn2cccc2)c(OC)c1 | 57.9* | i | 290.8 | i | 1.8
CC(C)c1ccc(CNC(=O)CCc2ccccc2)cc1 | 13.4 | i | 233.8 | i | x
Cc1c(OC(C)C(=O)NCc2ccccn2)ccc2c3c(c(=O)oc12)CCC3 (centres undefined) | 19.6 | i | 366.6 | i | x
SMILES | VLA-4 inh | CHT PAM | T cell modulator | CHT inh | VLA-4 allo CP
CCC(=O)Nc1nnc(-c2ccc(Cl)s2)o1 | 45.3 | i | 373.7 | i | -0.4
COc1ccc2[nH]c3c(c2c1)CCNC3=O | 26.0 | i | 176.4 | i | x
Cc1ccc(CNC(N)=S)cc1 | 1.2 | i | 450.8 | i | x
COc1cc(OC)c(C(=O)COc2ncnc3ccccc23)c(OC)c1 | -4.2 | i | 479.2 | i | x
COc1cccc(-n2c(Cc3cc(=O)[nH]c(=O)[nH]3)nnc2SCC(=O)N2CCCCC2)c1 | 8.8 | i | 192.1 | i | -1.5
O=C(c1ccccc1)N1CCN(C(=O)c2ccc([N+](=O)[O-])cc2)CC1 | 42.5 | i | 281.9 | i | -2.0
COc1cc2c(cc1OC)C(/C(C#N)=N\O)=NC(C)(C)C2 | 22.8 | i | 275.0 | i | x
COc1cc(CCCN2C(=O)C(=O)NC[C@@H]2c2ccccc2)cc(OC)c1OC | 52.3* | i | 371.5 | i | 4.7
CCc1nnc(NC(=O)CCC(=O)N2CCC(Cc3ccccc3)CC2)s1 | 0.7 | i | 281.1 | i | x
COc1ccc(/C=C(\C#N)C(=O)C(C)(C)n2cncn2)cc1 | 18.1 | i | 147.1 | i | x
